In ChEMBL document CHEMBL2434878, “Synthesis and antimycobacterial activity of analogues of the bioactive natural products sampangine and cleistopholine” (Eur J Med Chem, 2013):
In brackets after ≈: the same amount, converted by molar mass.

Assays:
[1] = tested on: Mycobacterium avium subsp. paratuberculosis; experiment: Antimicrobial activity against Mycobacterium avium subsp. paratuberculosis ATCC 15769 expressing luciferase reporter gene assessed as growth inhibition after 6 days by luminometry; assay type: functional; settings: ATCC 15769, 144 h
[2] = Genotoxicity in human HepG2/C3A cells assessed as genomic DNA fragmentation at 10 uM after 24 hrs by comet assay; assay type: toxicity, cell-based
Outline: (§1)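 Alkaline comet assay: C3A cells at 100,000/well recovered overnight, then 24 h at 37 °C, 5% CO2 with serial dilutions from DMSO stock in DMEM + 10% FCS. Cells embedded in low-melting agarose, lysed 1 h, electrophoresed 20 min at 300 mA, neutralized, gel red stained. Tail DNA as % of head + tail DNA by fluorescence microscopy; Mann–Whitney test.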

[3] = tested on: Mycobacterium tuberculosis; experiment: Antimicrobial activity against Mycobacterium tuberculosis H37Rv ATCC 27294 expressing luciferase reporter gene assessed as reduction in bacterial count after 6 days by luminometry; assay type: functional; settings: H37Rv ATCC 27294, 144 h
Outline: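 MIC by serial dilution in the 6-day luminescent H37Rv assay (7H9-10% FCS, 50,000 RLU/ml inoculum, triplicate wells, n-decanal read-out). MIC is the concentration giving at least one log10 reduction in signal versus the untreated control.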

[4] = tested on: Mycobacterium tuberculosis; experiment: Antimicrobial activity against Mycobacterium tuberculosis H37Rv ATCC 27294 expressing luciferase reporter gene assessed as growth inhibition at 1 uM after 6 days by luminometry relative to control; assay type: functional; settings: H37Rv ATCC 27294, 144 h, read-out: GI
Outline: (§2)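 Single-concentration screen of the luminescent H37Rv reporter strain in 7H9-10% FCS, inoculated at 50,000 RLU/ml, 6 days at 37 °C. Luminescence was read after n-decanal addition. Percent inhibition is versus the untreated culture, as the mean of triplicate cultures.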

[5] = tested on: Mycobacterium tuberculosis; experiment: Antimicrobial activity against Mycobacterium tuberculosis H37Rv ATCC 27294 expressing luciferase reporter gene assessed as growth inhibition at 0.1 uM after 6 days by luminometry relative to control; assay type: functional; settings: H37Rv ATCC 27294, 144 h, read-out: GI; outline: as §2
[6] = tested on: Mycobacterium ulcerans; experiment: Antimicrobial activity against Mycobacterium ulcerans 1615 expressing luciferase reporter gene assessed as growth inhibition after 6 days by luminometry; assay type: functional; settings: Mycobacterium ulcerans, 1615, 144 h
Outline: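 Luminescent M. ulcerans 1615 carrying pSMT1 luciferase plasmid, grown at 32 °C in 7H9 with 10% OADC and 0.2% glycerol. Serial dilutions from 10 mM DMSO stocks in 7H9 + 10% FCS; bacteria dosed at 50,000 RLU/ml, triplicate wells. After 6 days, light read over 10 s following 1% n-decanal in ethanol. GI50 taken at 50% growth reduction versus untreated culture.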

[7] = Genotoxicity in human HepG2/C3A cells assessed as genomic DNA fragmentation at 1 to 3 uM after 24 hrs by comet assay; assay type: toxicity, cell-based; outline: as §1
[8] = tested on: Mycobacterium tuberculosis; experiment: Antimicrobial activity against Mycobacterium tuberculosis H37Rv ATCC 27294 expressing luciferase reporter gene infected in mouse J774 macrophages assessed as intracellular growth inhibition at 1 uM after 4 days by luminometry relative to untreated control; assay type: functional; settings: H37Rv ATCC 27294, J774, 96 h, read-out: GI
Outline: (§3)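 J774.A1 murine macrophages were seeded at 40,000 cells/well, recovered overnight and infected with luminescent H37Rv. From 24 h post-infection, cells were treated for 4 days in DMEM with penicillin and fungizone, without gentamicin. Growth was read by luminescence after 1% n-decanal and expressed as percent inhibition versus untreated, in triplicate. Macrophage viability was checked by trypan blue.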

[9] = tested on: Mycobacterium tuberculosis; experiment: Antimicrobial activity against Mycobacterium tuberculosis H37Rv ATCC 27294 expressing luciferase reporter gene infected in mouse J774 macrophages assessed as intracellular growth inhibition at 0.5 uM after 4 days by luminometry relative to untreated control; assay type: functional; settings: H37Rv ATCC 27294, J774, 96 h, read-out: GI; outline: as §3
[10] = tested on: Mycobacterium tuberculosis; experiment: Antimicrobial activity against Mycobacterium tuberculosis H37Rv ATCC 27294 expressing luciferase reporter gene assessed as growth inhibition after 6 days by luminometry; assay type: functional; settings: H37Rv ATCC 27294, 144 h
Outline: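 Luminescent H37Rv (pSMT1, V. harveyi luciferase) was declumped by filtration, adjusted to 50,000 RLU/ml in 7H9-10% FCS, and exposed to serial compound dilutions in triplicate for 6 days at 37 °C. Light was read for 10 s after adding 1% n-decanal. GI50 is the concentration giving 50% growth reduction versus untreated culture.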

[11] = Antimicrobial activity against Mycobacterium avium subsp. avium ATCC 19698 expressing luciferase reporter gene assessed as growth inhibition after 6 days by luminometry; assay type: functional; settings: ATCC 19698, 144 h
[12] = tested on: Mycobacterium tuberculosis; experiment: Antimicrobial activity against Mycobacterium tuberculosis H37Rv ATCC 27294 expressing luciferase reporter gene infected in mouse J774 macrophages assessed as intracellular growth inhibition at 2 uM after 4 days by luminometry relative to untreated control; assay type: functional; settings: H37Rv ATCC 27294, J774, 96 h, read-out: GI; outline: as §3
[13] = Cytotoxicity against human HepG2/C3A cells after 24 hrs by neutral red dye uptake assay; assay type: cell-based
[14] = Therapeutic index, ratio of IC50 for human HepG2/C3A cells to GI50 for Mycobacterium tuberculosis H37Rv ATCC 27294; assay type: cell-based; settings: read-out: TI
Outline: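 TI is NI50/GI50. NI50 came from a neutral red uptake assay in C3A hepatocytes (40,000 cells/well, 24 h exposure at 37 °C, 3 h dye, OD 530 nm with 620 nm reference): the concentration reducing dye uptake by 50%. GI50 came from the 6-day luminescent H37Rv assay.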

[15] = tested on: Mycobacterium tuberculosis; experiment: Antimicrobial activity against Mycobacterium tuberculosis H37Rv ATCC 27294 expressing luciferase reporter gene assessed as growth inhibition at 10 uM after 6 days by luminometry relative to control; assay type: functional; settings: H37Rv ATCC 27294, 144 h, read-out: GI; outline: as §2
[16] = tested on: Mycolicibacterium aurum; experiment: Antimicrobial activity against Mycobacterium aurum A+; assay type: functional
[17] = tested on: Mycobacterium intracellulare; experiment: Antimicrobial activity against Mycobacterium intracellulare; assay type: functional

| SMILES | GI50 [1] | Activity [2] | MIC90 [3] | inhibition of growth at 1 µM [4] | inhibition of growth at 0.1 µM [5] | GI50 [6] | Activity [7] | inhibition of growth at 1 µM [8] | inhibition of growth at 0.5 µM [9] | GI50 [10] | GI50 [11] | inhibition of growth at 2 µM [12] | IC50 [13] | selectivity ratio [14] | inhibition of growth at 10 µM [15] | MIC [16] | MIC [17] |
| --- | --- | --- | --- | --- | --- | --- | --- | --- | --- | --- | --- | --- | --- | --- | --- | --- | --- |
| COc1ccc(-c2cc(O)c3c(c2)C(=O)c2ccccc2C3=O)cc1 | 3.52 µM | Toxic | 0.92 µM (≈ 0.304 µg/mL) | 92% | 35% | 7.55 µM | Non-toxic | 27.6% | 21.6% | 0.45 µM | 3.01 µM | 42.3% | 1.87 µM | 4.2 | 100% | – | – |
| COc1ccc(-c2cc3c(c(/C=C/N(C)C)n2)C(=O)c2ccccc2C3=O)cc1 | 3.06 µM | Non-toxic | 0.88 µM (≈ 0.338 µg/mL) | 100% | 42% | 7.65 µM | Non-toxic | 26.3% | 9.3% | 0.36 µM | 2.98 µM | 47.1% | 33.3 µM | 92.5 | 100% | – | – |
| COc1ccc(-c2cc3c4c(nccc4n2)-c2ccccc2C3=O)cc1 | 2.54 µM | Toxic | 0.92 µM (≈ 0.311 µg/mL) | 99% | 81% | 8.56 µM | Non-toxic | 38.5% | 10% | 0.37 µM | 3.56 µM | 51.5% | > 50 µM | > 135 | 100% | – | – |
| O=C1c2cccnc2-c2nccc3c2c1nc1ccccc13 [ASCIDIDEMIN] | – | – | – | – | – | – | – | – | – | – | – | – | – | – | – | 0.25 µg/mL (≈ 0.882 µM) | – |
| CO[C@H]1/C=C/O[C@@]2(C)Oc3c(C)c(O)c4c(O)c(c(/C=N/N5CCN(C)CC5)c(O)c4c3C2=O)NC(=O)/C(C)=C\C=C\[C@H](C)[C@H](O)[C@@H](C)[C@@H](O)[C@@H](C)[C@H](OC(C)=O)[C@@H]1C [RIFAMPIN] | – | – | 0.12 µM (≈ 0.0988 µg/mL) | 100% | 99% | – | – | – | – | 0.03 µM | – | – | – | – | 100% | – | 0.5 µg/mL (≈ 0.608 µM) |
| O=C1c2ccccc2-c2nccc3ccnc1c23 [SAMPANGINE] | – | – | – | – | – | – | – | – | – | – | – | – | – | – | – | – | 0.78 µg/mL (≈ 3.36 µM) |
| CN[C@@H]1[C@H](O[C@H]2[C@H](O[C@H]3[C@H](O)[C@@H](O)[C@H](N=C(N)N)[C@@H](O)[C@@H]3N=C(N)N)O[C@@H](C)[C@]2(O)C=O)O[C@@H](CO)[C@H](O)[C@H]1O [STREPTOMYCIN] | – | – | – | – | – | – | – | – | – | – | – | – | – | – | – | – | 2 µg/mL (≈ 3.44 µM) |
